Measurements published in ChEMBL document CHEMBL3232832, “Derivatives of dibenzothiophene for positron emission tomography imaging of α7-nicotinic acetylcholine receptors” (J Med Chem, 2013).

Key:
Cortex [1] = experiment: Drug uptake in CD-1 mouse cortex at 0.07 mCi, iv after 90 mins co-administered with SSR180711; type: ADME, organism-based; settings: in vivo, 1.5 h
Method in brief: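 Male CD-1 mice (25–30 g), three per dose. Blocker in saline:ethanol 9:1 pH 5.5, given i.v. with [18F] radiotracer (70 µCi, SA 7900 mCi/µmol). Blocker doses 0, 0.02, 0.2, 1 and 3 mg/kg. Regions dissected 90 min later and gamma counted. Expressed as %ID/g, mean ± SD.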

Cerebellum [2] = experiment: Drug uptake in CD-1 mouse cerebellum at 70 uCi, iv administered 10 mins post SSR180711 challenge measured after 90 mins; type: ADME, organism-based; settings: in vivo, 1.5 h
Brain = experiment: Drug uptake in CD-1 mouse other brain region at 70 uCi, iv after 90 mins in presence of cytisine; type: ADME, organism-based; settings: in vivo, 1.5 h
[3] = Drug uptake in CD-1 mouse frontal cortex at 70 uCi, iv followed by compound washout by gamma-counting analysis; type: ADME, organism-based; settings: in vivo
Method in brief: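 Male CD-1 mice (25–30 g), three per time point. [18F] radiotracer (70 µCi, SA 8000–12000 mCi/µmol, in 0.2 mL saline) given by tail vein. Killed at several times up to 90 min. Dissected regions weighed and gamma counted against injectate standards, giving %ID/g.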

Cerebellum [4] = experiment: Drug uptake in CD-1 mouse cerebellum at 70 uCi, iv administered 10 mins post SCH23390 challenge measured after 90 mins; type: ADME, organism-based; settings: in vivo, 1.5 h
Method in brief: (§1)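 Male CD-1 mice, n=3. Drug at 2 mg/kg s.c. in saline:DMSO 5:1, with vehicle controls. [18F] radiotracer (70 µCi, SA ~14000 mCi/µmol) given i.v. 10 min later. Regions harvested 90 min after tracer, gamma counted, expressed as %ID/g. Compared by single-factor ANOVA.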

Cortex [5] = experiment: Drug uptake in CD-1 mouse cortex at 70 uCi, iv administered 10 mins post ondansetron challenge measured after 90 mins; type: ADME, organism-based; settings: in vivo, 1.5 h; method in brief: as §1
Nucleic Acid = experiment: Ratio of drug uptake from hippocampus to cerebellum in CD-1 mouse after 90 mins; type: ADME, nucleic-acid assay; settings: 1.5 h
Hippocampus = experiment: Drug uptake in CD-1 mouse hippocampus at 70 uCi, iv administered 10 mins post ketanserin challenge measured after 90 mins; type: ADME, organism-based; settings: in vivo, 1.5 h; method in brief: as §1

## O=S1(=O)c2cc(N3CCN4CCC3CC4)ccc2-c2cccc([18F])c21
Cortex [1]
  Drug uptake: Not Active
Cerebellum [2]
  Drug uptake: Not Active
Brain
  Drug uptake: Not Active
[3]
  Drug uptake: Active
Cerebellum [4]
  Drug uptake: Active
Cortex [5]
  Drug uptake: Active
Nucleic Acid
  Ratio: 5.5
Hippocampus
  Drug uptake: Active
